Laboratory results published in paper PMC9315039 (Angewandte Chemie (International Ed. in English), 2022).
Read-outs that look alike come from different tables or passages of the source.

Key:
[1] = target: T1, SIRT5 (Homo sapiens, UniProt Q9NXA8); experiment: End-point SIRT5 deglutarylase inhibition assay; assay type: biochemical; settings: Figure 1A; inhibitor 100 μM; NI = no inhibition
T1 sequence (Q9NXA8 34-310): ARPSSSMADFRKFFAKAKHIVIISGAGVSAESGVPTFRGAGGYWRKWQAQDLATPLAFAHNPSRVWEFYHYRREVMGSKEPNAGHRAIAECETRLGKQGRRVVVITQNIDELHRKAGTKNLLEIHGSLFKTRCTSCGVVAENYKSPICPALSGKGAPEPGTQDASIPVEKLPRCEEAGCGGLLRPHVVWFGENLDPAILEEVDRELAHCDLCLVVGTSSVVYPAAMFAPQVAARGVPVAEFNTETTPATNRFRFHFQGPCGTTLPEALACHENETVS
In short: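 End-point deglutarylase assay using recombinant SIRT5 (150 nM) with Ac-LGKglut-AMC substrate (50 μM). Results are given as IC50 from dose-response curves (mean ± SD) or as %-inhibition at stated concentrations. Each value comes from at least two individual assays run in duplicate.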

[2] = target: T1, SIRT5; experiment: Continuous SIRT5 enzyme inhibition assay; assay type: biochemical
In short: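 Continuous trypsin-coupled progression-curve assay with SIRT5 80 nM, NAD⁺ 500 μM, Ac-LGKglu-AMC 40 μM and trypsin 1.70 ng×μL⁻¹, run at several inhibitor concentrations. k_obs was plotted against inhibitor concentration and fitted to slow-binding mechanism A or B, giving Ki and rate constants.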

[3] = target: T2, SIRT5 in HEK293T cells (Homo sapiens, UniProt Q9NXA8); experiment: Isothermal dose-response cellular thermal shift assay; assay type: cell-based
T2 sequence (Q9NXA8 37-310): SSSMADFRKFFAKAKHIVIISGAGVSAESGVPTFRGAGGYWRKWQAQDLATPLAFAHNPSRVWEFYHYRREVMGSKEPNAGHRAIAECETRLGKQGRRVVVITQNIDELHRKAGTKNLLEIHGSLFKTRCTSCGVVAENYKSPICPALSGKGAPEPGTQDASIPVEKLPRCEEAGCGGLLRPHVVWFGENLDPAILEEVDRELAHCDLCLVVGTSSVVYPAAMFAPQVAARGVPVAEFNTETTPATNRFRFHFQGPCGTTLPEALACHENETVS
In short: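 ITDRF-CETSA in HEK293T cells. Cells were treated 2 h with test compound at 2.6 nM–10 μM, with a reference inhibitor at 10 μM as internal control. Samples were heated at 52 °C and soluble SIRT5 was detected by immunoblot. EC50 came from fitted dose-response curves (n≥2), and EC50s of masked/unmasked pairs were compared.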

[4] = tested on: SIRT5 activity in HeLa cells; experiment: Live cell imaging of SIRT5 activity; assay type: cell-based; settings: 10 μM inhibitor, co-treatment with labeled peptide substrate 250 µM, 6 hours
In short: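 HeLa cells were co-treated with a dye-labeled succinylated peptide substrate and test compound at 10 μM. Mitochondrial SIRT5 desuccinylation triggers peptide self-assembly, and the resulting fluorescence was read in cells. This was single-concentration only, without dose-response.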

[5] = tested on: SKM-1 cells; experiment: MTT cell viability assay, SKM-1; assay type: cell-based; settings: concentrations up to 100 μM
In short: (§1)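 Viability dose-response in cultured SKM-1, OCI-AML2, MOLM-13 (AML) and HEK293T cells, with concentrations up to 100 μM. GI50 was taken from dose-response curves. Data come from three individual assays performed in duplicate.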

[6] = tested on: HEK293T cells; experiment: MTT cell viability assay, HEK293T; assay type: cell-based, human; settings: concentrations up to 100 μM
In short: as §1

| Structure (SMILES) | %-inhibition of SIRT5 deglutarylase activity at 100 μM [1] | Ki [2] | EC50 [3] | also measured |
| --- | --- | --- | --- | --- |
| O=C(NC1CCC1)[C@H](Cc1c[nH]c2ccccc12)NC(=O)[C@H](CCCCNC(=S)NCCCO)NS(=O)(=O)c1cccc(F)c1 [Compound 3] | did not show substantial inhibition |  |  |  |
| NC(=O)CCNC(=S)NCCCC[C@H](NS(=O)(=O)c1cccc(F)c1)C(=O)N[C@@H](Cc1c[nH]c2ccccc12)C(=O)NC1CCC1 [Compound 4] |  | micromolar range |  |  |
| O=C1CC(CCNC(=S)NCCCC[C@H](NS(=O)(=O)c2cccc(F)c2)C(=O)N[C@@H](Cc2c[nH]c3ccccc23)C(=O)NC2CCC2)=NO1 [Compound 22] |  |  | > 10000 nM | Ki ([2]; Ki): ~100 nM |
| CCCCNC(=S)NCCCC[C@H](NS(=O)(=O)c1cccc(F)c1)C(=O)N[C@@H](Cc1c[nH]c2ccccc12)C(=O)NC1CCC1 [Compound 2] | did not show substantial inhibition |  |  |  |

Second part, led by results:

| %-inhibition of SIRT5 deglutarylase activity at 100 μM [1] | Ki [2] | EC50 [3] | Structure (SMILES) | also measured |
| --- | --- | --- | --- | --- |
|  | micromolar range |  | O=C(CCNC(=S)NCCCC[C@H](NS(=O)(=O)c1cccc(F)c1)C(=O)N[C@@H](Cc1c[nH]c2ccccc12)C(=O)NC1CCC1)NO [Compound 27] |  |
|  | low nanomolar range | 1300 nM | O=C(NC1CCC1)[C@H](Cc1c[nH]c2ccccc12)NC(=O)[C@H](CCCCNC(=S)NCCc1nnn[nH]1)NS(=O)(=O)c1cccc(F)c1 [Compound 24] | inhibition of SIRT5 activity in HeLa cells (fluorescence) [4]: inhibition of SIRT5 activity; decrease in viability of SKM-1 cells [5]: None of the acidic compounds 1, 16, and 24 caused substantial decrease in viability; decrease in viability of HEK293T cells [6]: None of the acidic compounds 1, 16, and 24 caused substantial decrease in viability |
